Data on 4 compounds can be found in ChEMBL document CHEMBL2321864, “Rapid discovery of a novel series of Abl kinase inhibitors by application of an integrated microfluidic synthesis and screening platform” (J Med Chem, 2013).

Data set [1] in a line: Intrinsic clearance in human liver microsomes. As to conditions: read-out: CLH. It is filed as ADME, Microsome. Put shortly:
(§1)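 In vitro ADME run by a contract lab: human microsomal stability and parallel artificial membrane permeability assay (PAMPA).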
(Microsomes from liver hold many membrane-bound enzymes, among them those of drug oxidation.)

The nature of data set [2]: Apparent permeability of the compound by PAMPA assay. It is filed as ADME. Put shortly: as §1
For orientation: PAMPA measures passive passage across an artificial lipid membrane.

Data set [3] has as its target Mitogen-activated protein kinase 14 (Homo sapiens, UniProt Q16539). The data set can be described thus: Inhibition of P38alpha (unknown origin). Put shortly: (§2)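 Biochemical inhibition assays run by a contract screening service as a panel: ABL1 mutants H396P, M351T, Q252H, T315I and Y253F, plus P38α/MAPK14.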
Data set [4] deals with Tyrosine-protein kinase ABL1 (Homo sapiens, UniProt P00519, Y253F). The data set can be described thus: Inhibition of Abl1 kinase Y253F mutant (unknown origin). Put shortly:
as §2

Data set [5] addresses Tyrosine-protein kinase ABL1 (Homo sapiens, UniProt P00519, T315I). The data set can be described thus: Inhibition of Abl1 kinase T315I mutant (unknown origin). The method, boiled down:
as §2

Data set [6] deals with Tyrosine-protein kinase ABL1 (Homo sapiens, UniProt P00519, M351T). In words: Inhibition of Abl1 kinase M351T mutant (unknown origin). The method, boiled down:
as §2

The target of data set [7] is Tyrosine-protein kinase ABL1 (Homo sapiens, UniProt P00519, Q252H). In words: Inhibition of Abl1 kinase Q252H mutant (unknown origin). Put shortly:
as §2

In data set [8] the target is Tyrosine-protein kinase ABL1 (Homo sapiens, UniProt P00519, H396P). In words: Inhibition of Abl1 kinase H396P mutant (unknown origin). Put shortly: as §2
The target of data set [9] is T1, Tyrosine-protein kinase ABL1 (Homo sapiens, UniProt P00519). In words: Inhibition of wild type Abl1 kinase (unknown origin).
In data set [10] the target is T2, Tyrosine-protein kinase ABL2 (Homo sapiens, UniProt P42684). In words: Inhibition of Abl2 kinase (unknown origin) using Tyr 6 peptide as substrate assessed as residual enzyme activity after every 10 secs measured for 10 mins.
T2 sequence (P42684 whole entry): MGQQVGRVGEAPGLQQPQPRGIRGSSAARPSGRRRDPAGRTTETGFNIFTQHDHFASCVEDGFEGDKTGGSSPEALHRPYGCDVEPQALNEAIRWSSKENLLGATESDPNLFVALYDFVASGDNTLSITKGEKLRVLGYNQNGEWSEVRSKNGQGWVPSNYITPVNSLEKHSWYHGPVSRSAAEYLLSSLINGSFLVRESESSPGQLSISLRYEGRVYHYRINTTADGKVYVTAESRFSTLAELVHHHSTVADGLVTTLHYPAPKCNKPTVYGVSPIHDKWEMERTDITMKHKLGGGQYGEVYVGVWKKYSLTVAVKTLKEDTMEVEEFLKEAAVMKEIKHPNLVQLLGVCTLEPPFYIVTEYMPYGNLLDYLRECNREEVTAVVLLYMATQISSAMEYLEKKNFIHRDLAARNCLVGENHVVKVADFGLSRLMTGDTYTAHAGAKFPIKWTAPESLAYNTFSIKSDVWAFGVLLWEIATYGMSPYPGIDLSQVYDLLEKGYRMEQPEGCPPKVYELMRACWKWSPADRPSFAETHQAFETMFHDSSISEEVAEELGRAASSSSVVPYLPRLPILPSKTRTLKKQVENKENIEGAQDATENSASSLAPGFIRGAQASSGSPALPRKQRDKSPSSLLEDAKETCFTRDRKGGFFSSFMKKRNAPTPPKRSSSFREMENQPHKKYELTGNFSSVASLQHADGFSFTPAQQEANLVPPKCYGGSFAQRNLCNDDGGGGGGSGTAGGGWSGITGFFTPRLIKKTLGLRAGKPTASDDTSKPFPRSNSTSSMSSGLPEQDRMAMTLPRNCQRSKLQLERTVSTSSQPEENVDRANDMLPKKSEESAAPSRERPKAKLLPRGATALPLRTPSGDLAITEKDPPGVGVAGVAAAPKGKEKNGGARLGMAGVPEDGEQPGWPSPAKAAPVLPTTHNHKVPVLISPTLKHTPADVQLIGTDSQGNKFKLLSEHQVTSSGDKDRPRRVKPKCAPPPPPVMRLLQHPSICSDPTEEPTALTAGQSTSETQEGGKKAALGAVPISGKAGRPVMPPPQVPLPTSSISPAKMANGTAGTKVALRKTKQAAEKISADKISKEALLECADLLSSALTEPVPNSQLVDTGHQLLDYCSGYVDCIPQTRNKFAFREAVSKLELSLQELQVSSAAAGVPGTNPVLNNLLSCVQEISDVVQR
For data set [11], the target named is T1, Tyrosine-protein kinase ABL1. In words: Inhibition of Abl1 kinase (unknown origin) using Tyr 6 peptide as substrate assessed as residual enzyme activity after every 10 secs measured for 10 mins.
Data set [12] concerns the target T2, Tyrosine-protein kinase ABL2. In words: Inhibition of Abl2 kinase (unknown origin) using Tyr 6 peptide as substrate assessed as residual enzyme activity after every 10 secs measured for 10 mins by platform assay.
Data set [13] has as its target T1, Tyrosine-protein kinase ABL1. In words: Inhibition of Abl1 kinase (unknown origin) using Tyr 6 peptide as substrate assessed as residual enzyme activity after every 10 secs measured for 10 mins by platform assay.

Chain of Mitogen-activated protein kinase 14 (Q16539 whole entry): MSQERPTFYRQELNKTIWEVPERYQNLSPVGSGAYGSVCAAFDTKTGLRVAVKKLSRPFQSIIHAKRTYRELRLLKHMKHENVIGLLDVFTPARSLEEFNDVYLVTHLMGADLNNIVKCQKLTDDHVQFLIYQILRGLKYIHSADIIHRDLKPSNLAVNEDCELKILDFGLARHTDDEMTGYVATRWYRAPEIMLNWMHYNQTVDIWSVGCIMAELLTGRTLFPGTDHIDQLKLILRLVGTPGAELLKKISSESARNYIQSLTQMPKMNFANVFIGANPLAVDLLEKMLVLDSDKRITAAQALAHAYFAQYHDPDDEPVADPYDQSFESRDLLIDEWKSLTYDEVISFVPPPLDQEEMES

Consider `CN1CCN(Cc2ccc(NC(=O)Nc3cc(C#Cc4cncc5nccn45)n(C)n3)cc2C(F)(F)F)CC1`, for which the microsomal CLint in data set [1] was 76 µL/min/mg. Further, the Papp in data set [2] is 1 nm/s. In addition, the IC50 was 35 nM in data set [3]; 0.9 nM in [4]; 1.9 nM in [5]; 0.9 nM in data set [6]; 1.6 nM in data set [7]; 0.7 nM in [8]. Also, the IC50 in data set [9] was found to be 1.6 nM; in data set [10], 15 nM; in data set [11], 12 nM; in [12] it was 11 nM; in [13], 2 nM.
With `Cc1ccc(C(=O)Nc2ccc(CN3CCN(C)CC3)c(C(F)(F)F)c2)cc1C#Cc1cncc2nccn12`, the microsomal CLint in [1] is 90 µL/min/mg. In data set [2], the Papp was 260 nm/s. Further, the IC50 worked out at 43 nM in [3]; 0.3 nM in [4]; 0.4 nM in data set [5]; 0.3 nM in data set [6]; 0.5 nM in [7]; 0.3 nM in [8]. Moreover, the IC50 in data set [9] is 0.6 nM; in [10], 1 nM; in data set [11], 1 nM; in data set [12], 2 nM; in [13] it was 0.2 nM.
In the case of `CN1CCN(Cc2ccc(NC(=O)Nc3cc(C#Cc4cnc5cnccn45)n(C)n3)cc2C(F)(F)F)CC1`, the microsomal CLint in data set [1] was determined as 51 µL/min/mg. Moreover, in [2], the Papp was found to be 2 nm/s. For the same compound, the IC50 in data set [3] turned out to be 35 nM; in [4], 0.4 nM; in data set [5], 0.8 nM; in [6], 0.5 nM; in data set [7], 1 nM; in data set [8], 0.3 nM. The half-inhibitory concentration (IC50) in [9] turned out to be 1 nM; in [10], 10 nM; in data set [11], 7 nM; in data set [12] it was 3 nM; in data set [13] it was 0.4 nM.
Consider `CN1CCN(Cc2ccc(NC(=O)Nc3cc(C#Cc4cnc5cccnn45)n(C)n3)cc2C(F)(F)F)CC1`, for which the microsomal CLint in data set [1] came to 29 µL/min/mg. For the same compound, the apparent permeability (Papp) in [2] turned out to be 20 nm/s. Moreover, the half-maximal inhibitory concentration (IC50) worked out at 24 nM in [3]; 0.4 nM in [4]; 0.4 nM in data set [5]; 0.4 nM in [6]; 0.7 nM in data set [7]; 0.2 nM in [8]. Also, the 50% inhibitory concentration (IC50) amounted to 1 nM in [9]; 6 nM in data set [10]; 12 nM in data set [11]; 47 nM in data set [12]; 27 nM in data set [13].

What is called Papp is a coefficient for how fast a substance crosses the barrier. Broadly, the IC50 is the point on the concentration scale where inhibition reaches its midpoint.
